# Autophagy HCS – autophagy modulation, high-content screen. calls only at 10 µM (by protocol). MEF GFP-LC3 puncta imaging; test concentration mostly 10 µM. 0.98% of 190,000 active;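 active = percentage of spot-positive cells more than 3 SD above its plate mean, without a fluorescence outlier flag or 80% toxicity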;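 also: spot-positive cell cutoff set from DMSO-treated cells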
# MT stabilize HCS – microtubule stabilizers in HeLa cells; % tubulin-high responders, % at 10 µM; 0.83% of 200,000 active; HeLa tubulin immunostaining HCS, 24 h; share of cells brighter than vehicle mean+2SD; AID 2205;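 active = plate Z-score above 3 for both tubulin-high and condensed-nucleus cell shares, with cell loss under 80%, at 10 µM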;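 also: anti alpha tubulin signal scored within the nucleus-defined area of each cell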
# ABCB1 block – human ABCB1 inhibition, ABCG2 as counter-screen | P08183 | CCRF-Adr cells, JC-1 efflux, flow cytometry | 0.067% of 190,000 active | inhibition, % at 6.6 µM; in the data active = inhibition above about 40%;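 also: 0% = vehicle and 100% = reference inhibitor; higher value means more JC-1 retained so stronger ABCB1 efflux block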
# Arbovirus inh – antivirals against arbovirus infection; 0.37% of 200,000 active; AID 1251; inhibition, % at 10 µM; arbovirus infection cell-based antiviral screen; in the data active = inhibition above about 30%
# bCat nuc transl – modulators of beta-catenin nuclear translocation | HeLa beta-catenin nuclear translocation, immunofluorescence imaging | nuclear translocation activity, % at 5 µM | 0.3% of 190,000 active;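 active = nuclear translocation activity above 50% at 5 µM, with a well cell count of 50 or more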;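 also: per-cell ratio of nuclear to cytoplasmic median beta-catenin stain intensity; plate controls were DMSO negative control for no effect and GSK-3 inhibitor IX positive control for full effect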
#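 Read-out: Nuclear/cytoplasmic beta-catenin signal ratio, % activation | Assay system: Human HeLa cell line | Times: 24 h compound exposure at 37°C, 5% CO2 | Signal: Fluorescence imaging of beta-catenin antibody stain plus DAPI | Dosing: 5 µM primary, 0.02–20 µM confirmation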
# ABCG2 block – inhibitors of human ABCG2 transporter, ABCB1 counter-screen. Q9UNQ0. IgMXP3 cells, JC-1 efflux, flow cytometry. inhibition, % at 6.6 µM. 0.1% of 190,000 active;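 active = inhibition above 80%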;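 also: 0% = DMSO and 100% = nicardipine control wells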
#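 test system = two drug-resistant human cell lines, ABCG2 and ABCB1 | amount = 3 million cells/mL final, two lines in 1:1 ratio | reagent = JC-1 transporter substrate | doses = one concentration, 6.6 µM final | incubation = 10 min at 25 °C | signal = flow cytometric JC-1 green MFI at 530 nm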
# * hit, by the source's call; i = inactive; / = not tested or not shown; + = active, no number. Rows were chosen to be rich in hits. Some 2.1% of all compounds tested hit in one or more screens of this group.
SMILES,Autophagy HCS,MT stabilize HCS,ABCB1 block,Arbovirus inh,bCat nuc transl,ABCG2 block
COc1cc2c(cc1O)CCN(C(=O)c1ccco1)C2C (stereo not given),i,1.1,0.1,2.4,/,-0.7
CCOc1ccc(OCC)c(NC(=O)CN2CCN(C(=O)c3ccco3)CC2)c1,i,2.7,-0.9,-5.2,-0.2,-0.2
Cc1c(Nc2nc3ccccc3nc2NS(=O)(=O)c2ccccc2)c(=O)n(-c2ccccc2)n1C,+,2.3,-0.1,8.4,0.8,-1.0
CCOC(=O)N1CCN(C(=O)c2c(N)no[n+]2[O-])CC1,i,2.7,-0.2,6.8,0.0,0.1
COc1ccc(-c2nn(-c3ccccc3)cc2/C=N/NC(N)=S)cc1OC,i,27.4*,1.9,-13.2,/,17.4
COc1ccc(C2=Nn3c(nnc3-c3ccccn3)SC2)cc1OC,i,4.8,0.5,-2.1,1.0,31.6
COc1ccc(C2=Nn3c(nnc3-c3ccc(OC)cc3)SC2)cc1,i,29.3*,-1.1,-17.9,/,2.3
CCOc1cc(NC(=O)c2cnccn2)c(OCC)cc1NC(=O)c1cccc(F)c1,+,1.3,-1.3,-1.0,0.4,-4.6
CCC(CO)[n+]1c(C)cc(/C=C2\Sc3ccccc3N2Cc2ccccc2)cc1C (stereo not given),+,5.9,-1.1,-37.8,16.5,-3.5
CCC(C)(C)n1nnnc1C(C(C)C)N1CCSCC1 (stereo not given),+,2.0,0.6,2.8,/,2.2
CCn1c(Cc2ccccc2)nnc1SCC(=O)Nc1ccc(N)cc1,i,1.2,0.3,-7.4,2.2,1.8
O=C(O)c1cccc(NN=C2c3ccccc3-c3ccccc32)c1,i,2.7,-0.6,69.4*,-0.6,-3.0
CCc1ccc2c(c1)C1(C(=O)N2)N2CCCC2C(C(=O)c2ccc3ccccc3c2)C12C(=O)Nc1ccccc12 (stereo not given),i,71.8,0.6,-42.2,-2.1,2.9
COC(=O)c1ccccc1NC(=O)C1COc2ccccc2O1 (stereo not given),i,3.2,0.4,11.8,/,0.5
Cc1cnc(C(=O)Nc2ccc(N3CCN(C(=O)OC(C)(C)C)CC3)cc2)cn1,i,39.2*,0.5,-22.9,68.4*,2.0
CC(/C=N\N1CCN(Cc2ccc(C)cc2)CC1)=C\c1ccccc1,i,2.8,0.7,-1.7,-1.4,1.1
COc1ccc(-c2csc(NC(=S)NC(=O)c3ccco3)n2)cc1,+,5.0,-0.1,-18.0,6.5,6.4
Cc1ccsc1C(=O)N/N=C/c1ccc2c(c1)OCO2,i,4.4,0.6,-9.3,2.1,11.2
Cc1c(C#N)c(NC(=O)CCl)n(Cc2ccccc2)c1C,i,10.8*,0.2,5.5,2.9,1.2
COc1ccc(C(=O)Nc2ccccc2C(=O)O)cc1Cl,i,1.9,1.2,56.1*,-0.7,9.4
CCOC(=O)c1c(C)[nH]c(C(=O)NNC(=O)c2ccccc2)c1C,i,1.0,1.4,2.0,1.0,8.1
CC(C)COc1ccc(C(=O)Nc2sc3c(c2C(=O)O)CC(C)(C)OC3)cc1,i,4.5,-0.1,60.7*,-0.2,-0.2
COC(=O)/C=C1\NCCSC1=O,i,4.7,0.0,2.7,-3.2,-0.1
Cc1ccccc1CN1C(=O)CSc2ccc(C(=O)N3CCOCC3)cc21,i,37.8*,0.8,1.2,/,1.5
C/C(=N\NC(=O)COc1ccc(C#N)cc1)c1ccc(N2CCOCC2)cc1,i,4.5,0.5,0.4,0.1,3.2
SMILES,Autophagy HCS,MT stabilize HCS,ABCB1 block,Arbovirus inh,bCat nuc transl,ABCG2 block
Cc1ccc(NC(=O)CN2C(=O)N/C(=C/c3ccc(C)s3)C2=O)cc1,+,3.1,0.0,-0.4,-0.2,-0.4
CCOC(=O)c1c(-c2ccc(C)cc2)csc1NC(=O)C1CC=CCC1C(=O)O (stereo not given),i,2.6,-0.1,35.4*,-2.1,0.2
COc1cc(CNCCSc2nnnn2C)cc(Br)c1OCc1ccc(F)cc1,i,1.9,1.5,-7.2,9.5,10.2
C/C(=N\OCC(=O)Nc1ccc(F)c(F)c1F)c1cc2ccccc2o1,i,4.9,0.5,7.7,2.9,3.5
COc1cc2c3nnc(-c4ccc(F)cc4)c-3cn(Cc3cccc(C)c3)c2cc1OC,i,8.1,0.0,10.8,4.2,2.1
N#C/C(=C\c1ccc(O)c([N+](=O)[O-])c1)c1nc2ccccc2s1,i,3.5,0.0,46.1*,2.9,1.0
CN(C)S(=O)(=O)c1cccc(-c2nn(-c3ccccc3)cc2/C=C(\C#N)c2nc3ccccc3[nH]2)c1,i,1.9,0.4,-0.7,1.2,-9.4
CC(C(=O)Nc1ccc2c(c1)OCCO2)N(C)Cc1c(F)cccc1Cl (stereo not given),+,1.2,2.9,-21.4,-2.0,22.8
O=C(Oc1ccc(Cl)cc1)c1ccc(N2CCOCC2)c([N+](=O)[O-])c1,i,2.1,0.7,-7.0,-0.2,23.2
CC(C)S(=O)(=O)C1=NSC2=NC(=O)/C(=C\c3ccc(-c4ccccc4)o3)C(=N)N21,i,2.1,-0.9,33.1*,0.5,-6.5
CN(C)C1=NC(=O)/C(=C\c2ccccc2)S1,+,3.7,0.1,2.7,-0.5,1.9
O=C1N=c2ccccc2=C1c1sc(NS(=O)(=O)c2ccccc2)nc1O,i,1.2,-0.5,4.5,-0.6,-1.1
CC(C)CCNC(=O)c1cc(-c2ccncc2)nc2ccc(S(=O)(=O)N3CCOCC3)cc12,i,17.1*,0.4,-3.4,-4.4,1.5
FC(F)(F)c1cc(C(F)(F)F)c2ccc(N3CCN(c4ccc(Cl)cc4)CC3)nc2n1,i,2.5,-0.2,-7.6,0.6,0.9
COc1ccc(O)c(/C=N/c2sc(C)c(C)c2C#N)c1,i,1.8,0.1,-9.6,-5.6,0.1
CCOc1ccc(-n2c(C)c(C(C)=O)c(C(C)=O)c2C)cc1,+,3.6,1.5,6.0,1.8,1.4
CCc1cc(-c2n[nH]c(C)c2-c2nc3ccccc3n2C)c(O)cc1O,i,13.9*,-0.2,-13.5,21.2,-0.4
COC(=O)c1ccccc1NC(=O)c1cc(C2CC2)on1,/,10.2,0.8,7.7,-0.6,5.4
CCOc1ccc(-n2c(=S)sc3c(=O)[nH]c(SCC(=O)N4CCC(C)CC4)nc32)cc1,i,2.1,-0.3,-1.3,-3.0,-0.8
Cc1ccccc1OCCn1c(=O)oc2ccccc21,i,2.7,0.3,1.8,-0.2,0.6
